# Measurements pooled from the literature.
# Cell line: HeLa
# Observed: cell growth or viability
SMILES,assay,setting,IC50
CC1NC(=O)C(C(=O)NC(C(=O)NC2C(=O)N3C2SC(C)(C)C3C(=O)O)c2ccccc2)=C1O (centres unmarked),ATP luminescence,48 h,106 µg/mL
COc1ccc(-c2cc(=O)c3c(OC)cc(OC)c(-c4c(OC)cc(OC)c5c(=O)cc(-c6ccc(OC)cc6)oc45)c3o2)cc1,MTT,48 h,39.5 µM
COc1cccc(C(=O)O[C@@H]2CN3Cc4c(cc5c(c4OC)OCO5)[C@@]24C=C[C@H](OC)C[C@@H]34)c1,WST-1,48 h,> 10 µM
COc1cccc(C(=O)c2cc3c(-c4ccccc4)c(OC)ccc3o2)c1,,,5.4 µM
COc1cc(OC)c2c(=O)cc(-c3ccccc3Br)oc2c1-c1c(OC)cc(OC)c2c(=O)cc(-c3ccccc3Br)oc12,MTT,48 h,10.4 µM
NCCOc1cc(NC(=O)c2cc(OCc3c[nH]nn3)cc(C(=O)Nc3cc(OCCN)c4ccccc4n3)n2)nc2ccccc12,ATP luminescence,72 h,7.7 µM
COc1cc(C#CC#Cc2cc(OC)cc(OC)c2)cc(OC)c1,MTT,24 h,4.51 µg/mL
COc1ccc2oc(C(=O)c3ccccc3)cc2c1-c1ccccc1,,,> 50 µM
COc1cc(C)cc2oc(-c3ccccc3Br)cc(=O)c12,MTT,48 h,76.3 µM
COc1cccc2c1C(=O)c1c(O)c3c(c(O)c1C2=O)C[C@@](O)(C(=O)CO)C[C@@H]3O[C@H]1C[C@H](N)[C@H](O)[C@H](C)O1,MTT,48 h,0.18 µM
COc1cccc(-c2cccc(NC(=O)CCc3cccc4c3B(O)OC4)c2)c1,ATP luminescence,72 h,1.05 µM
COC(=O)CN=c1scc(-c2ccccc2)n1-c1ccccc1[N+](=O)[O-],MTT,72 h,6.02 µM
CCCC#CC#CCCC,MTT,24 h,105 µg/mL
Cc1c(O)c(=O)ccn1-c1ccc(C(=O)O)cc1,MTT,72 h,600 µM
Nc1ccc(C#CC#Cc2ccc(N)cc2)cc1,MTT,24 h,91.2 µg/mL
CC1(C)SC2C(NC(=O)C(NC(=O)C3=C(O)CN(c4ccccc4)C3=O)c3ccccc3)C(=O)N2C1C(=O)O (centres unmarked),ATP luminescence,48 h,87 µg/mL
COc1cc(OC)c2c(=O)cc(-c3ccc(Br)cc3)oc2c1,MTT,48 h,85.8 µM
CC1(C)S[C@@H]2[C@H](NC(=O)[C@H](N)c3ccccc3)C(=O)N2[C@H]1C(=O)O,ATP luminescence,48 h,72.7 µg/mL
C=CCNC1=C2C[C@@H](C)C[C@H](OC)[C@H](O)[C@@H](C)/C=C(\C)[C@H](OC(N)=O)[C@@H](OC)/C=C\C=C(/C)C(=O)NC(=CC1=O)C2=O,MTT,,0.159 µM
Oc1c(Br)cc(Br)c2cccnc12,MTT,48 h,83.2 µM
O=C(Nc1cc(OCCN2CCCC2)c2ccccc2n1)c1cc(Cl)cc(C(=O)Nc2cc(OCCN3CCCC3)c3ccccc3n2)n1,ATP luminescence,72 h,4.7 µM
CC(=O)O[C@H](C)C(=O)CCCCCCC(=O)Nc1ccccc1,XTT,,> 50 µM
O=C(CCc1cccc2c1B(O)OC2)Nc1ccc(-c2ccccc2)cc1,ATP luminescence,72 h,> 31.6 µM
COc1cc(OC)c2c(=O)cc(-c3ccc(C(F)(F)F)cc3)oc2c1,MTT,48 h,> 100 µM
COc1cc(C(=O)Nc2cc(OC)c3ccccc3n2)nc(C(=O)Nc2cc(OC)c3ccccc3n2)c1,ATP luminescence,72 h,> 40 µM
COc1cc(C)c(-c2c(C)cc(OC)c3c(=O)cc(-c4cccc(Br)c4)oc23)c2oc(-c3cccc(Br)c3)cc(=O)c12,MTT,48 h,> 100 µM
COc1cccc2c1C(=O)c1c(O)c3c(c(O)c1C2=O)C[C@@](O)(C(=O)CO)C[C@@H]3O[C@H]1C[C@H](N)[C@H](O)[C@H](C)O1,SRB,,0.46 µM
COc1cccc2c1C(=O)c1c(O)c3c(c(O)c1C2=O)C[C@@](O)(C(=O)CO)C[C@@H]3O[C@H]1C[C@H](N)[C@H](O)[C@H](C)O1,MTT,24 h,1.2 µM
COc1cc(C)cc2oc(-c3ccccc3)cc(=O)c12,MTT,48 h,82.5 µM
CC1(C)SC2C(NC(=O)C(NC(=O)C3=C(O)C(c4ccccc4)NC3=O)c3ccccc3)C(=O)N2C1C(=O)O (centres unmarked),ATP luminescence,48 h,47.6 µg/mL
c1ccc(-c2ccccn2)nc1,MTT,48 h,> 50 µM
NCCCOc1cc(NC(=O)c2cc(OCc3c[nH]nn3)cc(C(=O)Nc3cc(OCCCN)c4ccccc4n3)n2)nc2ccccc12,ATP luminescence,72 h,> 40 µM
COC(=O)CN=c1scc(-c2ccccc2)n1-c1ccc(Cl)cc1,MTT,72 h,17 µM
CC(C)CC1NC(=O)C(C(=O)NC(C(=O)NC2C(=O)N3C2SC(C)(C)C3C(=O)O)c2ccccc2)=C1O (centres unmarked),ATP luminescence,48 h,69.1 µg/mL
COc1cc(C(=O)Nc2cc(OCCN3CCCC3)c3ccccc3n2)nc(C(=O)Nc2cc(OCCN3CCCC3)c3ccccc3n2)c1,ATP luminescence,72 h,3.9 µM
C[C@@H](O)C(=O)CCCCC[C@@H]1NC(=O)[C@H]2CCCN2C(=O)[C@H](Cc2ccccc2)NC(=O)C(C)(C)NC1=O,XTT,,0.17 µM
C#CCOc1cc(C(=O)Nc2cc(OCCN)c3ccccc3n2)nc(C(=O)Nc2cc(OCCN)c3ccccc3n2)c1,ATP luminescence,72 h,5.2 µM
Cc1ccc2c(Br)cc(Br)c(O)c2n1,MTT,48 h,> 150 µM
O=C(/C=C/c1cccc2c1B(O)OC2)Nc1ccccc1,ATP luminescence,72 h,> 31.6 µM
COc1ccccc1C(=O)c1cc2c(-c3ccccc3)c(O)ccc2o1,,,24 µM
COc1ccc(C(=O)O[C@@H]2CN3Cc4c(cc5c(c4OC)OCO5)[C@@]24C=C[C@H](OC)C[C@@H]34)cc1,WST-1,48 h,> 10 µM
COc1cc(OC)c2c(=O)cc(-c3cccc(Br)c3)oc2c1,MTT,48 h,72 µM
CC(C)C1NC(=O)C(C(=O)NC(C(=O)NC2C(=O)N3C2SC(C)(C)C3C(=O)O)c2ccccc2)=C1O (centres unmarked),ATP luminescence,48 h,59 µg/mL
COc1cccc(C(=O)c2cc3c(-c4ccccc4)c(O)ccc3o2)c1,,,27 µM
